Assay results from different studies.
pIC50: −log10 of the molar value. Values after ≈ are worked out from the molar mass of the structure shown.

For `Cc1ccc(NC(=O)c2cc3c(=O)n4cccc(C)c4nc3n2C)cc1Cl`, the inhibition was 8.11% (Severe acute respiratory syndrome coronavirus 2; viral replication; Vero; 1 nM).
With `O=C(/C=C/c1ccc(O)c(O)c1/C=C/c1ccc(O)c(O)c1)O[C@H](Cc1ccc(O)c(O)c1)C(=O)O` the inhibition was 0% (Severe acute respiratory syndrome coronavirus 2; cytopathic effect, inhibitor; Vero C1008; 12.5 µM).
`O=[N+]([O-])c1ccc(C2=[N+]([O-])c3ccccc3N3CCN=C23)cc1` gave an MIC50 of ≤ 0.06 µg/mL (Clostridioides difficile; microbial growth).
`C=CCNC1=C2C[C@@H](C)C[C@H](OC)[C@H](O)[C@@H](C)/C=C(\C)[C@H](OC(N)=O)[C@@H](OC)/C=C\C=C(/C)C(=O)NC(=C(C)C1=O)C2=O` gave a pIC50 of < 4.70 (ARPE-19; cell growth or viability, MTT).
For `CCCN1CCC=C(c2cc(-c3ccc(C)cc3)no2)C1`, the pIC50 was 5.54 (Severe acute respiratory syndrome coronavirus 2; viral replication, inhibitor; A549-ACE2).
For `CC(C)=CCc1c(O)ccc(C(=O)/C=C/c2ccc(O)cc2)c1O`, the inhibition was 0% (Severe acute respiratory syndrome coronavirus 2; cytopathic effect, inhibitor; Vero C1008; 3.125 µM).
`CC(=O)c1cccc(NC(=O)c2cc3c(=O)n4ccccc4nc3n2C)c1` has an inhibition of 93.7% (Severe acute respiratory syndrome coronavirus 2; viral replication; Vero; 1 µM).
`C=C[C@@](C)(/C=C/c1ccc(O)cc1)CCC=C(C)C` gave an inhibition of 0% (Severe acute respiratory syndrome coronavirus 2; cytopathic effect; Vero C1008; 6.25 µM).
The pIC50 of `CC(C)(C)[C@]1(O)CCN2C[C@@H]3c4ccccc4CCc4cccc(c43)[C@H]2C1` is reported as 5.18 (Severe acute respiratory syndrome coronavirus 2; viral replication; Vero C1008).
With `CCc1ccc(NC(=O)c2cc3c(=O)n4ccccc4nc3n2C)cc1` the inhibition was 95% (Severe acute respiratory syndrome coronavirus 2; viral replication; Vero; 10 µM).
For `CN(CCc1ccc(Cl)c(Cl)c1)CCN1CCCC1`, the pIC50 was 5.28 (Severe acute respiratory syndrome coronavirus 2; viral replication; Vero C1008).
With `O=C(O[C@@H]1Cc2c(O)cc(O)cc2O[C@@H]1c1cc(O)c(O)c(O)c1)c1cc(O)c(O)c(O)c1` the inhibition was 0% (Severe acute respiratory syndrome coronavirus 2; cytopathic effect; Vero C1008; 0.7812 µM).
`Fc1ccc([C@@H]2CCNC[C@H]2COc2ccc3c(c2)OCO3)cc1` gave a pIC50 of 5.60 (Severe acute respiratory syndrome coronavirus 2; viral replication, inhibitor; A549-ACE2).
For `N#C[C@]1(CO)O[C@@H](n2cnc3c(N)ncnc32)C[C@@H]1O`, the pIC50 was 7.18 (Hepatitis B virus; viral replication, qPCR; HepG2.2.15; 14 days).
`COc1c2c(cc3c1OCO3)[C@]13C=C[C@H](OC)C[C@@H]1[N@](C2)C[C@H]3OC(=O)c1ccc2ccccc2c1` has a pIC50 of < 5.00 (PANC-1; cell growth or viability, WST-1).
For `CCN(CC)CCO[C@H]1CC[C@@]2(C)C(=CC[C@@H]3[C@@H]2CC[C@]2(C)C(=O)CC[C@@H]32)C1`, the pIC50 was 6.88 (Severe acute respiratory syndrome coronavirus 2; viral replication, inhibitor; A549-ACE2).
For `CC(C)OC(=O)[C@H](C)N[P@](=O)(CO[C@H](C)Cn1cnc2c(N)ncnc21)Oc1ccccc1`, the pIC50 was 7.30 (Hepatitis B virus; viral replication; HepG2.2.15; 14 days).
The inhibition of `COc1ccc(C[C@@H]2c3cc(Oc4cc(C[C@@H]5c6cc(O)c(OC)cc6CCN5C)ccc4O)c(OC)cc3CCN2C)cc1` is reported as 0% (Severe acute respiratory syndrome coronavirus 2; cytopathic effect; Vero C1008; 1.562 µM).
`COc1cc2c(cc1OC)CN(CCc1ccc(NC(=O)c3cc(OC)c(OC)cc3NC(=O)c3cnc4ccccc4c3)cc1)CC2` has a pIC50 of 5.83 (Severe acute respiratory syndrome coronavirus 2; viral replication, inhibitor; A549-ACE2).
The MIC90 of `Cc1ncc([N+](=O)[O-])n1CCO` is reported as 0.25 µg/mL (≈ 1.46 µM) (Clostridioides difficile; microbial growth).
`Cc1cc(NC(=O)c2cc3c(=O)n4cccc(C)c4nc3n2C)ccc1Br` has an inhibition of 37.8% (Severe acute respiratory syndrome coronavirus 2; viral replication; Vero; 0.1 µM).
The MIC50 of `[O-][N+]1=C(c2ccc(Cl)cc2)C2=NCCN2c2ccccc21` is reported as 0.25 µg/mL (≈ 0.84 µM) (Clostridioides difficile; microbial growth).
The pIC50 of `CCN(CCO)CCCC(C)Nc1ccnc2cc(Cl)ccc12` (centres unmarked) is reported as 6.06 (Severe acute respiratory syndrome coronavirus 2; viral replication, inhibitor; A549-ACE2).
With `O=C(Nc1ccccc1F)c1cc2c(=O)n3ccccc3nc2n1Cc1ccccc1` the inhibition was 87.2% (Severe acute respiratory syndrome coronavirus 2; viral replication; Vero; 0.1 µM).
`CN(Cc1cc(Br)cc(Br)c1N)C1CCCCC1` has a pIC50 of 5.88 (Severe acute respiratory syndrome coronavirus 2; viral replication, inhibitor; A549-ACE2).
`CCC(CC)COC(=O)[C@H](C)N[P@](=O)(OC[C@H]1O[C@@](C#N)(c2ccc3c(N)ncnn23)[C@H](O)[C@@H]1O)Oc1ccccc1` has an inhibition of 64.7% (Severe acute respiratory syndrome coronavirus 2; viral replication; Vero; 0.1 µM).
